Results on seven molecules are retold here after ChEMBL document CHEMBL1287754, “28-nor-oleanane-type triterpene saponins from Camellia japonica and their inhibitory activity on LPS-induced NO production in macrophage RAW264.7 cells” (Bioorg Med Chem Lett, 2010).

Series [1] concerns RAW264.7. As to the kind of experiment: Cytotoxicity against LPS-stimulated mouse RAW264.7 cells assessed as cell viability at 50 uM after 24 hrs by MTT assay. Format: cell-based. The settings on record: raw264.7, 24 h.
In series [2] the test system is RAW264.7. Put plainly: Cytotoxicity against mouse RAW264.7 cells assessed as cell viability at 50 uM after 24 hrs by MTT assay. It counts as cell-based. The settings on record: raw264.7, 24 h. Background: Tetrazolium dyes change colour on reduction, which living cells bring about.
Series [3] deals with RAW264.7. Put plainly: Antiinflammatory activity in mouse RAW264.7 cells assessed as inhibition of LPS-induced nitric oxide production after 24 hrs by Griess reaction. Format: functional, cell-based. The settings on record: RAW264.7, 24 h. The procedure, abridged:
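LPS-stimulated RAW264.7 macrophages; nitrite, the stable NO metabolite, quantified by Griess reaction in harvested culture medium. IC50 is the molar concentration giving 50% inhibition of NO production relative to vehicle control.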
(In general: The Griess reaction detects nitrite, a stable product of nitric oxide.)

Take `CC(=O)O[C@H]1[C@@H](O)[C@H](O)[C@@H](O[C@H]2[C@H](O[C@H]3CC[C@@]4(C)C(CC[C@]5(C)[C@@H]4CC=C4[C@@H]6CC(C)(C)CC[C@]6(O)C(=O)C[C@]45C)C3(C)C)O[C@H](C(=O)O)[C@@H](O)[C@@H]2O[C@@H]2O[C@H](CO)[C@H](O)[C@H](O)[C@H]2O[C@@H]2O[C@H](CO)[C@@H](O)[C@H](O)[C@H]2O)O[C@H]1CO` (some centres undefined) [CAMELLIOSIDE]: the Activity result in series [1] and in series [2] was “Non-toxic” in each case. Also, the IC50 (usually the point on the concentration scale where inhibition reaches its midpoint) in series [3] worked out at 4.96 µM.
`COC(=O)[C@H]1O[C@@H](O[C@H]2CC[C@@]3(C)C(CC[C@]4(C)[C@@H]3CC=C3C5=C(CCC(C)(C)C5)C(=O)C[C@]34C)C2(C)C)[C@H](O[C@H]2O[C@@H](CO)[C@@H](O)[C@@H](O)[C@@H]2O)[C@@H](O[C@@H]2O[C@H](CO)[C@H](O)[C@H](O)[C@H]2O[C@@H]2OC[C@@H](O)[C@H](O)[C@H]2O)[C@@H]1O` (some centres undefined) [CAMELLIOSIDE H]: the Activity result in series [1] and in series [2] was “Non-toxic” in each case. Moreover, the IC50 in series [3] worked out at 15.9 µM.
`CC1(C)CC[C@]2(O)C(=O)C[C@]3(C)C(=CC[C@@H]4[C@@]5(C)CC[C@H](O[C@@H]6O[C@H](C(=O)O)[C@@H](O)[C@H](O[C@@H]7O[C@H](CO)[C@H](O)[C@H](O)[C@H]7O[C@@H]7O[C@H](CO)[C@@H](O)[C@H](O)[C@H]7O)[C@H]6O[C@H]6O[C@@H](CO)[C@@H](O)[C@@H](O)[C@@H]6O)C(C)(C)C5CC[C@]43C)[C@@H]2C1` (some centres undefined) [CAMELLIOSIDE A]: the Activity entry in series [1] and in series [2] was “Non-toxic” each time. Moreover, the IC50 in series [3] came to 9.59 µM.
Take `COC(=O)[C@H]1O[C@@H](O[C@H]2CC[C@@]3(C)C(CC[C@]4(C)[C@@H]3CC=C3[C@@H]5CC(C)(C)CC[C@]5(O)C(=O)C[C@]34C)C2(C)C)[C@H](O[C@H]2O[C@@H](CO)[C@@H](O)[C@@H](O)[C@@H]2O)[C@@H](O[C@@H]2O[C@H](CO)[C@H](O)[C@H](O)[C@H]2O[C@@H]2OC[C@@H](O)[C@H](O)[C@H]2O)[C@@H]1O` (some centres undefined) [CAMELLIOSIDE G]: the Activity result in series [1] and in series [2] was “Non-toxic” throughout. For the same molecule, in series [3], the IC50 is 5.16 µM.
Consider `CC(=O)O[C@H]1[C@@H](O)[C@H](O)[C@@H](O[C@H]2[C@H](O[C@H]3CC[C@@]4(C)C(CC[C@]5(C)[C@@H]4CC=C4[C@@H]6CC(C)(C)CC[C@]6(O)C(=O)C[C@]45C)C3(C)C)O[C@H](C(=O)O)[C@@H](O)[C@@H]2O[C@@H]2O[C@H](CO)[C@H](O)[C@H](O)[C@H]2O[C@@H]2OC[C@@H](O)[C@H](O)[C@H]2O)O[C@H]1CO` (some centres undefined) [CAMELLIOSIDE F], for which the Activity result in series [1] and in series [2] was “Non-toxic” in each case. Besides, the half-inhibitory concentration (IC50) in series [3] stood at 11.5 µM.
For the molecule `CC1CCN=C(N)S1` (centres undefined), in series [3], the half-maximal inhibitory concentration (IC50) came to 0.022 µM.
`CC1(C)CC[C@]2(O)C(=O)C[C@]3(C)C(=CC[C@@H]4[C@@]5(C)CC[C@H](O[C@@H]6O[C@H](C(=O)O)[C@@H](O)[C@H](O[C@@H]7O[C@H](CO)[C@H](O)[C@H](O)[C@H]7O[C@@H]7OC[C@@H](O)[C@H](O)[C@H]7O)[C@H]6O[C@H]6O[C@@H](CO)[C@@H](O)[C@@H](O)[C@@H]6O)C(C)(C)C5CC[C@]43C)[C@@H]2C1` (some centres undefined) [CAMELLIOSIDE E]: the Activity entry in series [1] and in series [2] was “Non-toxic” in each case. The IC50 in series [3] was 18.2 µM.
